Source: ChEMBL document CHEMBL2021791, “Synthesis, structure-activity relationships and biological evaluation of caudatin derivatives as novel anti-hepatitis B virus agents” (Bioorg Med Chem, 2012)

Tests used:
[1] = Cytotoxicity against human HepG2(2.2.15) cells by MTT assay; format: cell-based; conditions: HepG2(2.2.15) cells
Outline: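 HepG2 2.2.15 cells were exposed to compounds and viability was read by a modified MTT method. CC50 is the concentration giving 50% cytotoxicity. Values are means of at least two experiments.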

Hepatitis B virus [2] = experiment: Antiviral activity against Hepatitis B virus infected in human HepG2(2.2.15) cells assessed as suppression of HbeAg secretion by ELISA; format: functional, organism-based
Hepatitis B virus [3] = experiment: Antiviral activity against Hepatitis B virus infected in human HepG2(2.2.15) cells assessed as inhibition of viral DNA replication by RT-PCR analysis; format: functional, organism-based
Hepatitis B virus [4] = experiment: Selectivity ratio of CC50 for human HepG2(2.2.15) cells to IC50 for Hepatitis B virus infected in human HepG2(2.2.15) cells assessed as inhibition of viral replication; format: cell-based; conditions: read-out: Ratio CC50/IC50
Outline: (§1)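 The selectivity index was calculated as CC50/IC50. CC50 is MTT cytotoxicity in HepG2 2.2.15 cells. No index was given where a value could not be obtained.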

Hepatitis B virus [5] = experiment: Antiviral activity against Hepatitis B virus infected in human HepG2(2.2.15) cells assessed as suppression of HBsAg secretion by ELISA; format: functional, organism-based
Hepatitis B virus [6] = experiment: Selectivity ratio of CC50 for human HepG2(2.2.15) cells to IC50 for Hepatitis B virus infected in human HepG2(2.2.15) cells assessed as suppression of HBeAg secretion; format: cell-based; conditions: read-out: Ratio CC50/IC50; outline: as §1
Hepatitis B virus [7] = experiment: Selectivity ratio of CC50 for human HepG2(2.2.15) cells to IC50 for Hepatitis B virus infected in human HepG2.2.15 cells assessed as suppression of HBsAg secretion; format: cell-based; conditions: read-out: Ratio CC50/IC50; outline: as §1

Structure (SMILES) | CC50 [1] | IC50 (Hepatitis B virus [2]) | IC50 (Hepatitis B virus [3]) | selectivity ratio (Hepatitis B virus [4]) | IC50 (Hepatitis B virus [5]) | selectivity ratio (Hepatitis B virus [6]) | selectivity ratio (Hepatitis B virus [7])
CC(=O)[C@]1(O)CC[C@@]2(O)[C@]1(C)[C@H](OC(=O)/C=C(\C)C(C)C)C[C@@H]1[C@@]3(C)CC[C@H](OC(=O)CN(C)C)CC3=CC[C@]12O | 50.5 µM | > 749 µM | 13.8 µM | 3.6 | 87.2 µM | – | –
CC(=O)[C@]1(O)CC[C@@]2(O)[C@]1(C)[C@H](OC(=O)/C=C(\C)C(C)C)C[C@@H]1[C@@]3(C)CC[C@H](OC(=O)c4ccc(F)nc4)CC3=CC[C@]12O | 14.3 µM | > 687 µM | 4.97 µM | 2.9 | 15.6 µM | – | –
CC(=O)[C@]1(O)CC[C@@]2(O)[C@]1(C)[C@H](OC(=O)/C=C(\C)C(C)C)C[C@@H]1[C@@]3(C)CC[C@H](OC(=O)Cc4ccncc4)CC3=CC[C@]12O | 39.9 µM | > 32.8 µM | > 414 µM | – | 19.7 µM | – | –
CC(=O)[C@]1(O)CC[C@@]2(O)[C@]1(C)[C@H](OC(=O)/C=C(\C)C(C)C)C[C@@H]1[C@@]3(C)CC[C@H](OC(=O)CCCC(=O)O)CC3=CC[C@]12O | 310 µM | > 385 µM | 289 µM | 1.1 | > 385 µM | – | –
CC(=O)[C@]1(OC(=O)/C=C/c2cc(F)cc(F)c2)CC[C@@]2(O)[C@]1(C)[C@H](OC(=O)/C=C(\C)C(C)C)C[C@@H]1[C@@]3(C)CC[C@H](OC(=O)/C=C/c4cc(F)cc(F)c4)CC3=CC[C@]12O | > 1580 µM | > 1580 µM | 183 µM | > 8.7 | > 1580 µM | – | –
CC(=O)N1CCC(C(=O)O[C@H]2CC[C@@]3(C)C(=CC[C@]4(O)[C@@H]3C[C@@H](OC(=O)/C=C(\C)C(C)C)[C@@]3(C)[C@]4(O)CC[C@@]3(O)C(C)=O)C2)CC1 | 62.1 µM | < 62.1 µM | 54.8 µM | 1.1 | 93.2 µM | > 1 | –
CCOCC(=O)O[C@H]1CC[C@@]2(C)C(=CC[C@]3(O)[C@@H]2C[C@@H](OC(=O)/C=C(\C)C(C)C)[C@@]2(C)[C@]3(O)CC[C@@]2(O)C(C)=O)C1 | 116 µM | > 153 µM | 13.8 µM | 8.4 | 68.2 µM | – | 1.7
CC(=O)[C@]1(OC(=O)/C=C/c2ccccc2Cl)CC[C@@]2(O)[C@]1(C)[C@H](OC(=O)/C=C(\C)C(C)C)C[C@@H]1[C@@]3(C)CC[C@H](OC(=O)/C=C/c4ccccc4Cl)CC3=CC[C@]12O | > 538 µM | > 257 µM | > 148 µM | – | 599 µM | – | 1.6
CC(=O)[C@]1(O)CC[C@@]2(O)[C@]1(C)[C@H](OC(=O)/C=C(\C)C(C)C)C[C@@H]1[C@@]3(C)CC[C@H](OC(=O)CO)CC3=CC[C@]12O | 136 µM | 147 µM | 219 µM | – | 192 µM | – | –
CC(=O)[C@]1(O)CC[C@@]2(O)[C@]1(C)[C@H](OC(=O)/C=C(\C)C(C)C)C[C@@H]1[C@@]3(C)CC[C@H](OC(=O)c4cccnc4)CC3=CC[C@]12O | 50.4 µM | > 1040 µM | 4.05 µM | 12.4 | 20.8 µM | – | 2.4
C/C(=C\C(=O)O[C@@H]1C[C@@H]2[C@@]3(C)CC[C@H](O)CC3=CC[C@@]2(O)[C@@]2(O)CC[C@@](O)(C(C)O)[C@@]12C)C(C)C (stereo partly drawn) | 217 µM | > 1050 µM | 172 µM | 1.3 | 307 µM | – | –
COc1cc(C(=O)O[C@H]2CC[C@@]3(C)C(=CC[C@]4(O)[C@@H]3C[C@@H](OC(=O)/C=C(\C)C(C)C)[C@@]3(C)[C@]4(O)CC[C@@]3(O)C(C)=O)C2)on1 | 133 µM | > 1180 µM | 17 µM | 7.8 | 201 µM | – | –
CC(=O)[C@]1(O)CC[C@@]2(O)[C@]1(C)[C@H](OC(=O)/C=C(\C)C(C)C)C[C@@H]1[C@@]3(C)CC[C@H](OC(=O)c4ccc(Br)cn4)CC3=CC[C@]12O | 48.4 µM | > 626 µM | 12.5 µM | 3.9 | 76.5 µM | – | –
CC(=O)[C@]1(O)CC[C@@]2(O)[C@]1(C)[C@H](OC(=O)/C=C(\C)C(C)C)C[C@@H]1[C@@]3(C)CC[C@H](OC(=O)c4ccnn4C)CC3=CC[C@]12O | 10.1 µM | > 721 µM | 2.82 µM | 3.6 | 14.5 µM | – | –
CC(=O)[C@]1(O)CC[C@]23OC(C)(C)O[C@]24CC=C2C[C@@H](O)CC[C@]2(C)[C@H]4C[C@@H](OC(=O)/C=C(\C)C(C)C)[C@@]31C | 512 µM | > 1720 µM | 218 µM | 2.3 | 168 µM | – | 3
COCC(=O)O[C@H]1CC[C@@]2(C)C(=CC[C@]3(O)[C@@H]2C[C@@H](OC(=O)/C=C(\C)C(C)C)[C@@]2(C)[C@]3(O)CC[C@@]2(O)C(C)=O)C1 | 102 µM | > 836 µM | 104 µM | – | 70.4 µM | – | 1.4
CC(=O)[C@]1(OC(=O)CCN2C(=O)c3ccccc3C2=O)CC[C@@]2(O)[C@]1(C)[C@H](OC(=O)/C=C(\C)C(C)C)C[C@@H]1[C@@]3(C)CC[C@H](OC(=O)CCN4C(=O)c5ccccc5C4=O)CC3=CC[C@]12O | > 809 µM | > 809 µM | > 202 µM | – | > 809 µM | – | –
COC(=O)COCC(=O)O[C@H]1CC[C@@]2(C)C(=CC[C@]3(O)[C@@H]2C[C@@H](OC(=O)/C=C(\C)C(C)C)[C@@]2(C)[C@]3(O)CC[C@@]2(O)C(C)=O)C1 | 25.3 µM | 78.6 µM | > 105 µM | – | 51.6 µM | – | –
CC(=O)[C@]1(OC(=O)CCC(=O)O)CC[C@@]2(O)[C@]1(C)[C@H](OC(=O)/C=C(\C)C(C)C)C[C@@H]1[C@@]3(C)CC[C@H](OC(=O)CCC(=O)O)CC3=CC[C@]12O | 483 µM | > 966 µM | > 241 µM | – | 653 µM | – | –
CC(=O)[C@]1(O)CC[C@@]2(O)[C@]1(C)[C@H](OC(=O)/C=C(\C)C(C)C)C[C@@H]1[C@@]3(C)CC[C@H](OC(=O)CC#N)CC3=CC[C@]12O | 122 µM | > 161 µM | 7.32 µM | 10.5 | 100 µM | – | 1.2
CC(=O)[C@]1(O)CC[C@@]2(O)[C@]1(C)[C@H](OC(=O)/C=C(\C)C(C)C)C[C@@H]1[C@@]3(C)CC[C@H](O)C[C@@]34O[C@H]4C[C@]12O | 226 µM | 1140 µM | 184 µM | 1.2 | 189 µM | – | 1.2
COCC(=O)O[C@H]1CC[C@@]2(C)C(=CC[C@]3(O)[C@@H]2C[C@@H](OC(=O)/C=C(\C)C(C)C)[C@@]2(C)[C@]3(O)CC[C@@]2(OC(=O)COC)C(C)=O)C1 | > 1400 µM | > 1400 µM | 288 µM | > 4.9 | 331 µM | – | > 4.2
CC(=O)[C@]1(O)CC[C@@]2(O)[C@]1(C)[C@H](OC(=O)/C=C(\C)C(C)C)C[C@@H]1[C@@]3(C)CCC(=O)CC3=CC(=O)[C@]12O | 155 µM | > 1630 µM | 113 µM | 1.4 | 205 µM | – | –
COP(=O)(OC)O[C@H]1CC[C@@]2(C)C(=CC[C@]3(O)[C@@H]2C[C@@H](OC(=O)/C=C(\C)C(C)C)[C@@]2(C)[C@]3(O)CC[C@@]2(O)C(C)=O)C1 | 560 µM | > 1750 µM | 105 µM | 5.3 | > 1750 µM | – | –
CC(=O)[C@]1(O)CC[C@@]2(O)[C@]1(C)[C@H](OC(=O)/C=C(\C)C(C)C)C[C@@H]1[C@@]3(C)CC[C@H](OP(=O)(Oc4ccccc4)Oc4ccccc4)CC3=CC[C@]12O | > 1940 µM | > 1940 µM | > 485 µM | – | > 1940 µM | – | –
CC(=O)N1CCC[C@H]1C(=O)O[C@H]1CC[C@@]2(C)C(=CC[C@]3(O)[C@@H]2C[C@@H](OC(=O)/C=C(\C)C(C)C)[C@@]2(C)[C@]3(O)CC[C@@]2(O)C(C)=O)C1 | 106 µM | > 638 µM | 65.7 µM | 1.6 | 70.7 µM | – | 1.5
CC(=O)[C@]1(OC(=O)CCCC(=O)O)CC[C@@]2(O)[C@]1(C)[C@H](OC(=O)/C=C(\C)C(C)C)C[C@@H]1[C@@]3(C)CC[C@H](OC(=O)CCCC(=O)O)CC3=CC[C@]12O | > 268 µM | > 268 µM | > 268 µM | – | > 268 µM | – | –
CC(=O)[C@]1(O)CC[C@@]2(O)[C@]1(C)[C@H](OC(=O)/C=C(\C)C(C)C)C[C@@H]1[C@@]3(C)CC[C@H](OC(=O)COCC(=O)O)CC3=CC[C@]12O | 274 µM | 115 µM | 164 µM | 1.7 | 524 µM | 2.4 | –
CC(=O)[C@]1(O)CC[C@@]2(O)[C@]1(C)[C@H](OC(=O)/C=C(\C)C(C)C)C[C@@H]1[C@@]3(C)CC[C@H](OC(=O)c4cnccn4)CC3=CC[C@]12O | 61.3 µM | < 50.3 µM | 47.9 µM | 1.3 | 95.5 µM | > 1.2 | –
